Measurements reported in ChEMBL document CHEMBL1125515, “DNA-directed alkylating agents. 5. Acridinecarboxamide derivatives of (1,2-diaminoethane)dichloroplatinum(II)” (J Med Chem, 1992).
pIC50: −log10 of the molar value.

Columns and labels:
P388 = assay: In Vitro evaluation for the growth inhibition of Wildtype P388 Leukemia cell lines; format: functional, cell-based; details: Mus musculus
How it was run: (§1)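 Cells were continuously exposed to drug for 72 h in 96-well cultures. IC50 is the drug concentration (μM) inhibiting cell growth by 50%. Determinations were run in triplicate.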

[1] = In Vitro evaluation for the growth inhibition of Subline (P388/CP) Leukemia cell lines; format: functional, cell-based, Mus musculus; how it was run: as §1
Mus musculus [2] = assay: Compound was treated in vivo for percent increase in life span of treated animals (optimal dose 45 mg/kg, ip) compared with […]/W bearing control animals; format: functional
[3] = In Vitro evaluation for the growth inhibition of Subline (P388/AMSA) Leukemia cell lines; format: functional, cell-based, Mus musculus; how it was run: as §1
Mus musculus [4] = assay: Compound was treated in vivo for percent increase in life span of treated animals (optimal dose 20 mg/kg, ip) compared with […]/W bearing control animals; format: functional
Mus musculus [5] = assay: Compound was treated in vivo for percent increase in life span of treated animals (optimal dose 30 mg/kg, ip) compared with […]/W bearing control animals; format: functional
Mus musculus [6] = assay: Compound was treated in vivo for percent increase in life span of treated animals (optimal dose 100 mg/kg, ip) compared with […]/W bearing control animals; format: functional
Mus musculus [7] = assay: Compound was treated in vivo for percent increase in life span of treated animals (optimal dose 5.3 mg/kg, ip) compared with P338/W bearing control animals; format: functional, organism-based; set-up: dose 5.3 mg/kg; details: at 5.3 mg/kg
Mus musculus [8] = assay: Compound was treated in vivo for percent increase in life span of treated animals (optimal dose 5.5 mg/kg, ip) compared with P338/W bearing control animals; format: functional, organism-based; set-up: dose 5.5 mg/kg; details: at 5.5 mg/kg
Mus musculus [9] = assay: Compound was treated in vivo for percent increase in life span of treated animals (optimal dose 13.3 mg/kg) compared with […]/CP bering control animals; format: functional, organism-based; set-up: dose 13.3 mg/kg; details: at 13.3 mg/kg
Mus musculus [10] = assay: Compound was treated in vivo for percent increase in life span of treated animals (optimal dose 13.3 mg/kg, ip) compared with […]/W bearing control animals; format: functional, organism-based; set-up: dose 13.3 mg/kg; details: at 13.3 mg/kg
Mus musculus [11] = assay: Compound was treated in vivo for percent increase in life span of treated animals (optimal dose 65 mg/kg, ip) compared with P338/W bearing control animals; format: functional

Row | Molecule | pIC50 (P388) | pIC50 ([1]; Mus musculus) | pIC50 ([3]; Mus musculus) | further results
1 | Cl.NCCNCCCNC(=O)c1cccc2c(N)c3ccccc3nc12 | 5.51 | 5.59 | 6.06 | Increase in life-span (Mus musculus [2]): 45%
2 | Cl.NCCNCCCCCCNC(=O)c1cccc2cc3ccccc3nc12 | 6.29 | 6.46 | 5.96 | Increase in life-span (Mus musculus [4]): 23%
3 | CISPLATIN [listing 1 of 2 here] |  |  |  | pIC50 [1]: 5.28; pIC50 [3]: 5.26
4 | Cl.NCCNCCCNC(=O)c1cccc2cc3ccccc3nc12 | 6.13 | 6.23 | 5.80 | Increase in life-span (Mus musculus [5]): 64%
5 | Cl.NCCNCCCNC(=O)c1ccc2nc3ccccc3cc2c1 | 5.42 | 5.31 |  | Increase in life-span (Mus musculus [6]): <20%
6 | CISPLATIN [listing 2 of 2 here] |  |  |  | Increase in life-span (Mus musculus [7]): 120%; Increase in life-span (Mus musculus [8]): < 20%
7 | DICHLORO(ETHYLENEDIAMINE) PLATINUM (II) [listing 1 of 2 here] |  |  |  | pIC50 [1]: 5.99
8 | DICHLORO(ETHYLENEDIAMINE) PLATINUM (II) [listing 2 of 2 here] |  |  |  | Increase in life-span (Mus musculus [9]): < 20%; Increase in life-span (Mus musculus [10]): 70%
9 | Cl.NCCNCCCCCCNC(=O)c1ccc2nc3ccccc3cc2c1 | 5.44 | 5.42 |  | Increase in life-span (Mus musculus [6]): <20%
10 | Cl.NCCNCCCCCCNC(=O)c1cccc2c(N)c3ccccc3nc12 | 5.28 | 5.64 |  | Increase in life-span (Mus musculus [11]): <20%
